# Measured values reported in ChEMBL document CHEMBL1142276, “Synthesis, cannabinoid receptor affinity, and molecular modeling studies of substituted 1-aryl-5-(1H-pyrrol-1-yl)-1H-pyrazole-3-carboxamides” (J Med Chem, 2008).
# Calls of active or inactive are those of the source. The calls are words filed in the database; no cut-off is given here.
# Tests used:
# [1] = biological target: Cannabinoid receptor 2 (Homo sapiens, UniProt P34972); test: Displacement of [3H]CP-55940 from human recombinant CB2 receptor expressed in HEK cells; assay type: cell-based, HEK293
# Cannabinoid receptor 2, sequence (P34972 whole entry): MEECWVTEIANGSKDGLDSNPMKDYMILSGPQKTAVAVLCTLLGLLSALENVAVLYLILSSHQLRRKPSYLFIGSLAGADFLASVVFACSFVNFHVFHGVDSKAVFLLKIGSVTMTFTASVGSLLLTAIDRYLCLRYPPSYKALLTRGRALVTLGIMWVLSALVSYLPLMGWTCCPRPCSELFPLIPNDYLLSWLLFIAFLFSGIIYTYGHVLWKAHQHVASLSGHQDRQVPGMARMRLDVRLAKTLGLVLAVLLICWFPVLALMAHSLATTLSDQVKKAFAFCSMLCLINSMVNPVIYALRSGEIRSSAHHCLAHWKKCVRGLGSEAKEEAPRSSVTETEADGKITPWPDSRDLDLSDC
# How it was run: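 Membranes came from HEK cells transfected with human CB2. IC50 values were converted to Ki by Cheng-Prusoff. Values are means of at least three experiments, each in duplicate.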
# [2] = biological target: Cannabinoid receptor 1 (Homo sapiens, UniProt P21554); test: biochemical; assay type: cell-based, HEK293
# Cannabinoid receptor 1 (Homo sapiens, UniProt P21554), sequence (P21554 whole entry): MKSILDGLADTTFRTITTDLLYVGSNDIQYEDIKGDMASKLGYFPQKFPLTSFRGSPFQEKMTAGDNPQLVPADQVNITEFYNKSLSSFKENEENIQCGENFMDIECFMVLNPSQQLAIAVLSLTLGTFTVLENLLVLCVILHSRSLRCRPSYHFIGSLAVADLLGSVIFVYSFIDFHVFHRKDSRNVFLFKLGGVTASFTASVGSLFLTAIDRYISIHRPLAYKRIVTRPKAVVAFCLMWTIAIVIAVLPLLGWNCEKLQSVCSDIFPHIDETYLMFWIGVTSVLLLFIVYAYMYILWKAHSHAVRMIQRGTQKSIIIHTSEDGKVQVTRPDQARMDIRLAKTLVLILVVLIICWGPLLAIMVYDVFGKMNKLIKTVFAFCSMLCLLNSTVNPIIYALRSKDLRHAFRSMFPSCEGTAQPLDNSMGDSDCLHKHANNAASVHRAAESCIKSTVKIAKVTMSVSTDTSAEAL
# [3] = species: Homo sapiens; test: Ratio of Ki for human recombinant CB2 receptor to human recombinant CB1 receptor
# [4] = biological target: Cannabinoid receptor 1 (Mus musculus, UniProt P47746); test: Activity at mouse CB1 receptor in mouse N18TG2 cells assessed as forskolin-induced cAMP formation; assay type: functional, cell-based
# Cannabinoid receptor 1 (Mus musculus, UniProt P47746), sequence (P47746 whole entry): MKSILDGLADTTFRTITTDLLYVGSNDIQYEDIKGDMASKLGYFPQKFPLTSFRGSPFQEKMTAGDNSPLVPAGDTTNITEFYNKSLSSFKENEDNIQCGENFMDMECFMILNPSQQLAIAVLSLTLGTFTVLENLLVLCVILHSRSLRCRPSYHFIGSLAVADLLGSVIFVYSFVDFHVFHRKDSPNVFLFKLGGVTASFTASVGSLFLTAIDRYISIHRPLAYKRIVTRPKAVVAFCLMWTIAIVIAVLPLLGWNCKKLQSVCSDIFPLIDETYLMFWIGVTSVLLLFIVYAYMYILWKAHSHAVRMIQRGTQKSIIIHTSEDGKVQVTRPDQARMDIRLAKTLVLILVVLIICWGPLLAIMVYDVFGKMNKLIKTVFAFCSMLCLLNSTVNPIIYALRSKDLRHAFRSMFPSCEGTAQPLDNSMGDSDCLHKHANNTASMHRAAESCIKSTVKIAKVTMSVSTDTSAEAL
# How it was run: (§1)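 Intact confluent mouse N18TG2 neuroblastoma cells were stimulated for 10 min at 37 °C with 1 µM forskolin in serum-free DMEM with 20 mM HEPES, 0.1 mg/mL BSA and 0.1 mM IBMX. Compounds were given at various concentrations, with vehicle 0.1% methanol. Cells were then extracted with ethanol and cAMP was measured by kit.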
# [5] = biological target: Cannabinoid receptor 1 (Mus musculus) (UniProt P47746); test: Activity at mouse CB1 receptor in mouse N18TG2 cells assessed as inhibition of forskolin-induced cAMP formation at 200 to 300 nM; assay type: functional, cell-based; how it was run: as §1
# Cannabinoid receptor 1 (Mus musculus), sequence (P47746 whole entry): as above
# [6] = biological target: Cannabinoid receptor 1 (Mus musculus) (UniProt P47746); test: Antagonist activity at mouse CB1 receptor in mouse N18TG2 cells assessed as forskolin-induced cAMP formation in presence of WIN-55212-2; assay type: functional, cell-based
# How it was run: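 Intact confluent N18TG2 cells were exposed to compound with or without the CB1 agonist WIN55,212-2 at 100 nM, in the presence and absence of 1 µM forskolin. Incubation was 10 min at 37 °C in serum-free DMEM with HEPES, BSA and IBMX, vehicle 0.1% methanol. cAMP in ethanol extracts was quantified by kit.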
Structure (SMILES),Ki [1],IC50 ([1]; read-out: IC50),IC50 [2],Ki [2],IC50 ([1]; hek293),Ratio Ki [3],EC50 [4],Activity [5],Activity [6]
Cc1c(C(=O)NCc2ccc(Cl)c(Cl)c2)nn(-c2ccc(Cl)c(Cl)c2)c1-n1cccc1,0.15 µM,0.19 µM,–,–,–,–,–,–,–
N#Cc1c(C(=O)NN2CCCCC2)nn(-c2ccccc2)c1-n1cccc1,> 3.94 µM,–,> 5 µM,> 2.82 µM,–,–,–,–,–
Cc1c(C(=O)NN2CCCCC2)nn(-c2ccccc2)c1-n1cccc1,> 3.94 µM,–,> 5 µM,> 2.82 µM,Not Active,–,–,–,–
Cc1c(C(=O)NC2CCCCC2)nn(-c2ccc(Cl)c(Cl)c2)c1-n1c(C)ccc1C,0.0013 µM,0.0017 µM,0.025 µM,0.014 µM,–,0.093,–,–,–
O=C(NC1CCCCC1)c1cc(-n2cccc2)n(-c2ccc(Cl)cc2)n1,1.75 µM,2.22 µM,0.5 µM,0.28 µM,–,6.25,–,–,–
Cc1c(C(=O)NN2CCCCC2)nn(-c2ccc(Cl)cc2Cl)c1-n1cccc1,1.73 µM,0.2 µM,3.3 µM,1.85 µM,–,0.94,–,–,–
Cc1c(C(=O)NN2CCCCC2)nn(-c2ccc(Cl)c(Cl)c2)c1-n1cccc1,0.02 µM,0.025 µM,–,–,–,–,–,–,–
Cc1c(C(=O)NC2CCCCC2)nn(-c2ccc(Cl)cc2Cl)c1-n1cccc1,0.064 µM,0.081 µM,0.1 µM,0.056 µM,–,1.14,–,–,–
O=C(NN1CCCCC1)c1cc(-n2cccc2)n(-c2ccccc2)n1,> 3.94 µM,–,> 5 µM,> 2.82 µM,–,–,–,–,–
Cc1c(C(=O)NN2CCCCC2)nn(-c2ccc(Cl)c(Cl)c2)c1-n1c(C)ccc1C,0.029 µM,0.037 µM,–,–,–,–,–,–,–
Cc1c(C(=O)NN2CCCCC2)nn(-c2ccc(Cl)cc2Cl)c1-n1c(C)ccc1C,0.98 µM,1.24 µM,0.067 µM,0.038 µM,–,25.8,–,–,–
O=C(NN1CCCCC1)c1cc(-n2cccc2)n(-c2ccc(Cl)cc2)n1,> 3.94 µM,–,–,–,–,–,–,–,–
Cc1c(C(=O)NCc2ccc(Cl)c(Cl)c2)nn(-c2ccc(Cl)cc2Cl)c1-n1c(C)ccc1C,3.94 µM,5 µM,0.05 µM,0.028 µM,–,141,0.025 µM,inactive,–
Cc1nn(-c2ccc(Cl)cc2)c(-n2cccc2)c1C(=O)NN1CCCCC1,> 3.94 µM,–,> 5 µM,> 2.82 µM,–,–,–,–,–
Cc1c(C(=O)NN2CCCCC2)nn(-c2c(Cl)cc(Cl)cc2Cl)c1-n1c(C)ccc1C,> 3.94 µM,> 5 µM,0.2 µM,0.11 µM,–,> 35.8,–,–,–
Cc1c(C(=O)NC2CCCCC2)nn(-c2ccc(F)cc2F)c1-n1cccc1,0.065 µM,0.083 µM,–,–,–,–,–,–,–
Cc1c(C(=O)NC2CCCCC2)nn(-c2ccc(F)cc2F)c1-n1c(C)ccc1C,0.57 µM,0.72 µM,–,–,–,–,–,–,–

Structure (SMILES),Ki [1],IC50 ([1]; read-out: IC50),IC50 [2],Ki [2],IC50 ([1]; hek293),Ratio Ki [3],EC50 [4],Activity [5],Activity [6]
Cc1c(C(=O)NN2CCCCC2)nn(-c2c(Cl)cc(Cl)cc2Cl)c1-n1cccc1,> 3.94 µM,> 5 µM,3.2 µM,1.8 µM,–,> 2.19,–,–,–
Cc1c(C(=O)NN2CCCCC2)nn(-c2ccc(F)cc2F)c1-n1c(C)ccc1C,> 3.94 µM,> 5 µM,–,–,–,–,–,–,–
Cc1c(C(=O)NCc2ccc(Cl)c(Cl)c2)nn(-c2ccc(F)cc2F)c1-n1c(C)ccc1C,> 3.94 µM,> 5 µM,0.062 µM,0.035 µM,–,> 113,> 0.06 µM,–,–
N#Cc1c(C(=O)NN2CCCCC2)nn(-c2ccc(Cl)cc2)c1-n1cccc1,> 3.94 µM,–,5 µM,2.82 µM,–,> 1.4,–,–,–
Cc1c(C(=O)NCc2ccc(Cl)c(Cl)c2)nn(-c2ccc(Cl)cc2Cl)c1-n1cccc1,0.51 µM,0.65 µM,–,–,–,–,–,–,–
Cc1c(C(=O)NC2CCCCC2)nn(-c2ccc(Cl)c(Cl)c2)c1-n1cccc1,0.0017 µM,0.0022 µM,0.01 µM,0.0056 µM,–,0.3,0.001 µM,inactive,Active
Cc1c(C(=O)NCc2ccc(Cl)c(Cl)c2)nn(-c2c(Cl)cc(Cl)cc2Cl)c1-n1cccc1,> 3.94 µM,> 5 µM,–,–,–,–,–,–,–
Cc1nn(-c2ccc(Cl)cc2)c(-n2cccc2)c1C(=O)NCc1ccc(Cl)c(Cl)c1,> 3.94 µM,–,–,–,–,–,–,–,–
Cc1c(C(=O)NN2CCOCC2)nn(-c2ccc(F)cc2F)c1-n1cccc1,> 3.94 µM,> 5 µM,> 5 µM,> 2.82 µM,–,–,–,–,–
Cc1c(C(=O)NCC2CCCCC2)nn(-c2ccc(Cl)cc2)c1-n1cccc1,0.39 µM,0.5 µM,0.2 µM,0.11 µM,–,3.55,–,–,–
Cc1c(C(=O)NC2CCCCC2)nn(-c2ccc(Cl)cc2Cl)c1-n1c(C)ccc1C,0.087 µM,0.11 µM,0.074 µM,0.042 µM,–,2.07,–,–,–
Cc1c(C(=O)NCc2ccc(Cl)c(Cl)c2)nn(-c2ccc(Cl)c(Cl)c2)c1-n1c(C)ccc1C,1.37 µM,1.74 µM,0.5 µM,0.28 µM,–,4.89,–,–,–
N#Cc1c(C(=O)NCc2ccc(Cl)c(Cl)c2)nn(-c2ccccc2)c1-n1cccc1,> 3.94 µM,> 5 µM,–,–,–,–,–,–,–
Cc1c(C(=O)NN2CCCCC2)nn(-c2ccc(F)cc2F)c1-n1cccc1,2.4 µM,3 µM,–,–,–,–,–,–,–
Cc1c(C(=O)NC2CCCCC2)nn(-c2c(Cl)cc(Cl)cc2Cl)c1-n1c(C)ccc1C,0.39 µM,0.5 µM,–,–,–,–,–,–,–
Cc1c(C(=O)NCc2ccc(Cl)c(Cl)c2)nn(-c2ccc(F)cc2F)c1-n1cccc1,0.39 µM,0.5 µM,–,–,–,–,–,–,–
Cc1c(C(=O)NN2CCCCC2)nn(-c2ccc(Cl)cc2)c1-n1cccc1,2.18 µM,2.77 µM,0.2 µM,0.11 µM,–,19.8,–,–,–
